Screens deposited in PubChem by several laboratories.
UPR CHOP act: apoptotic UPR (CHOP) activation. CHO-CHOP luciferase reporter, luminescence; percent of tunicamycin response over DMSO baseline. activation, % at 10 µM. 330,000 tested, 0.34% active. AID 449763;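 active means at 10 µM dose, activation of 40% or more, normalized to positive control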
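Test system: CHO-CHOP cells, stable luciferase reporter of PERK-eIF2a-CHOP signalling | Quantity: 500 CHO-CHOP cells per well | Buffer or medium: F12 plus 10% serum | Compound dosing: 10 µM single point, 0.5% DMSO | Schedule: 6 h compound treatment, 37 °C | Signal: Luciferase luminescence | Control set: Tunicamycin high control, DMSO low control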
TLR9-MyD88 block: blocks human TLR9 binding to MyD88; Q9NR96+Q99836; inhibition, % at 4.98 µM; AID 504734; CHO BLA complementation TLR9-MyD88, CCF4 FRET ratio; 340,000 tested, 0.21% active;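 active means inhibition above the mean over all tested compounds plus 3 SD, cut at about 21% in these data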
Target sequence (Q99836 whole entry, looked up): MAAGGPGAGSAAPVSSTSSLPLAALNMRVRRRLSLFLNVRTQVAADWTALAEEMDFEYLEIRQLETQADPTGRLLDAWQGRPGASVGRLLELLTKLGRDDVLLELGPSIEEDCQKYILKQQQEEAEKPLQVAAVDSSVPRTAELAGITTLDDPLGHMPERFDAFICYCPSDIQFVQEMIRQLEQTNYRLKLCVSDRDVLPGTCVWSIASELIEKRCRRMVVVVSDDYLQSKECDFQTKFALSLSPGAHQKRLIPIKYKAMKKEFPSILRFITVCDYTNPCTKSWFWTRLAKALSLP
Target sequence (Q9NR96 whole entry, looked up): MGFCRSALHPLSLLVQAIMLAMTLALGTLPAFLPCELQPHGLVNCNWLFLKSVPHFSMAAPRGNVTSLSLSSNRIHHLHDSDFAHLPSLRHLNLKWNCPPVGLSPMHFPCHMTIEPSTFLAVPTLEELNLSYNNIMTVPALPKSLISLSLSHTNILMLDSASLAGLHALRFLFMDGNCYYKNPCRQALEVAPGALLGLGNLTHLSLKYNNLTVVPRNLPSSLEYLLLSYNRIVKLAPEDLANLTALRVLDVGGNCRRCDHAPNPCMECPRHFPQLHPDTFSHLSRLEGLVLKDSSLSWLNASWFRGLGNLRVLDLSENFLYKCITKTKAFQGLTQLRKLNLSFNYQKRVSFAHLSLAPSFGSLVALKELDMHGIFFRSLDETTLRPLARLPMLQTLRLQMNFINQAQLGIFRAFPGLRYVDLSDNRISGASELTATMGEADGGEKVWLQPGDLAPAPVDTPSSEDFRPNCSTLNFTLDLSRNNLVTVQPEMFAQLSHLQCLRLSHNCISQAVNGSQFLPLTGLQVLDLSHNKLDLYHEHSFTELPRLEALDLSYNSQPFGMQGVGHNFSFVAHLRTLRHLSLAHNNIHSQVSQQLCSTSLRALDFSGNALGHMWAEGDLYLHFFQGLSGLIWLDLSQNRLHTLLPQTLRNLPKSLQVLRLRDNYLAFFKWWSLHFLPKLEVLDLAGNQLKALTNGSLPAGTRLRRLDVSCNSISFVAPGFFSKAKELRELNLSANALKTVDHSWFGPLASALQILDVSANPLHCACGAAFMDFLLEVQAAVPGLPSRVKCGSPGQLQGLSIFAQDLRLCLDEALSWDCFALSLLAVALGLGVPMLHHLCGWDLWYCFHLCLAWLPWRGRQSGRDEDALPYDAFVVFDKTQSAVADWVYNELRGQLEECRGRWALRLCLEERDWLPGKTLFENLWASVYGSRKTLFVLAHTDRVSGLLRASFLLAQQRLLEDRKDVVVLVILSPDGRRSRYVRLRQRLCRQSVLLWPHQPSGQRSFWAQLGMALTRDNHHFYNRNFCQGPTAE
NOD2 RIPK2 PPI: NOD2-RIPK2 protein interaction inhibition; O43353; CHO BLA complementation NOD2-RIPK2, CCF4 ratio; inhibition, % at 4.98 µM; 360,000 tested, 0.38% active; AID 624267; in the data active means inhibition above about 21%
UPR XBP1 act: adaptive UPR (XBP1) activation. activation, % at 20 µM. CHO-XBP1 luciferase reporter, IRE1-XBP1 UPR activation, luminescence; percent of tunicamycin response, DMSO as zero. AID 463104. 330,000 tested, 0.33% active;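 active means versus positive control, 20 µM dose yields 30% or more activation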
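Material: CHO cell line with stable XBP1 luciferase reporter; buffer or medium: F12 medium containing 10% fetal bovine serum; compound: single point, 20 µM final compound, 1% DMSO; incubation: 6 h treatment, 37 °C; measured by: glow luminescence from Steady-Glo reagent; evaluation: activation, % of tunicamycin; control set: tunicamycin high, DMSO low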
TLR4-MyD88 BLA: inhibitors of human TLR4-MyD88 binding | 200,000 tested, 0.18% active | HeLa CL3-4 TLR4/MyD88 BLA complementation, FRET ratio | inhibition, % at 8.4 µM | AID 861; in the data active means inhibition above about 25%
CHOP inh: CHOP inhibition in unfolded protein response; 220,000 tested, 3.8% active; inhibition, % at 10 µM; CHO-K1 CHOP-promoter luciferase, tunicamycin-induced, 15-18 h;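 active means compounds that reduced the stress-induced luciferase reporter signal by more than about 70% of percent inhibition, limit read from the data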
UPR XBP1 confirm: confirmation of adaptive unfolded protein response (XBP1) activators; shares compounds with UPR XBP1 act; CHO-XBP1 IRE1-XBP1 luciferase reporter, luminescence; activation, % at 20 µM; 1,000 tested, 63% active;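 active means reporter signal at least 30% of the positive control's activation in two or more of four replicate wells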
Numbers stand for hits; – = inactive; · = no result shown. Many of the other results were omitted from the sample, so hits are more common in it than they were.

SMILES	UPR CHOP act	TLR9-MyD88 block	NOD2 RIPK2 PPI	UPR XBP1 act	TLR4-MyD88 BLA	CHOP inh	UPR XBP1 confirm
Cc1ccc(-c2nc(CSCC(=O)NCCCN3CCOCC3)c(C)o2)cc1	–	–	–	–	–	–	·
S=C(Nc1cccc(Cl)c1)NC1CCCCC1	–	–	–	36.9	–	–	–
CCNC(=O)C1(C)CCN1CCS(=O)(=O)c1ccc(C)cc1 (configuration not stated)	·	·	–	·	·	·	·
CCc1ccc(C(=O)COC(=O)C(CCSC)NC(=O)C23CC4CC(CC(C4)C2)C3)cc1 (configuration not stated)	–	–	–	–	–	–	·
COc1ccc2c(c1)[nH]c1c(=O)n(/N=C/C3C(C)C=C(C)CC3C)c(=O)[nH]c12 (configuration not stated)	–	–	–	56	–	–	86
COC(=O)C1=C(C)N(Cc2ccccc2)C(=NCc2ccccc2)N[C@H]1c1cccc(C(F)(F)F)c1	–	–	–	30.3	·	·	–
Cc1ccc(-c2csc3nc4cc(C(N)=O)ccc4c(=O)n23)cc1	–	–	–	–	·	–	·
Cc1ccc(OCC(=O)NNC(=O)CSC(=S)N2CCCC2)cc1	–	–	–	–	·	·	·
O=C1C=C(OCCCl)CC(c2cccc(Cl)c2)O1 (configuration not stated)	·	·	–	·	·	·	·
Cc1cc2nc(CCN3CCOCC3)n(S(=O)(=O)c3ccc(C(C)(C)C)cc3)c2cc1C	–	–	–	32	–	–	–
CC(C)[C@@H]1CC2=C(C(=O)OC(C)(C)O2)[C@H](CCc2ccccc2)O1	·	·	–	·	·	·	·
Cc1cc(NC(=O)C(C)Sc2nc(-c3cccs3)nc3ccccc23)no1 (configuration not stated)	–	–	–	–	·	·	·
O=[N+]([O-])c1cccc(/C=C/c2ccc3cccc(O)c3n2)c1	–	–	–	97.6	·	·	157.9
CCn1c(COc2ccc(C)cc2)nc2ccccc21	–	–	–	–	–	–	·
Cc1ccc(S(=O)(=O)N2CCC(C(=O)Nc3nnc(C45CC6CC(CC(C6)C4)C5)s3)CC2)cc1	·	·	·	·	–	–	·
O=Cc1c[nH]c2cccc(OCc3ccccc3)c12	–	–	–	–	·	·	·
C[C@@H]1CN([C@@H](C)CO)C(=O)c2cc(-c3ccncc3)cnc2O[C@H]1CN(C)C(=O)c1cccc(F)c1	·	–	–	·	·	·	·
CS(=O)(=O)c1cc(C(=O)O)cc(NCc2ccccc2)c1Oc1ccccc1	·	–	–	·	·	·	·
O=C(CN1C(=O)c2ccccc2S1(=O)=O)c1ccccc1	–	–	–	–	–	–	·
CC(C)Oc1ccc(F)cc1-c1cc(C(=O)NCc2cccs2)[nH]n1	·	·	–	·	·	·	·
Cc1ccc(-c2ccnc(-c3ccc(O)cc3)n2)cc1	–	–	–	34	–	–	36
COc1cc(/C=N/NC(N)=O)c(Br)cc1OCC(=O)Nc1ccccc1C	–	–	–	109	–	–	72
Cc1cc(C)n(-c2nc(NCCCO)c3c4c(sc3n2)CCCC4)n1	–	–	–	41.2	–	–	–
Cc1ccc(-c2cc(C(=O)N3CCN(c4ccccc4O)CC3)c3ccccc3n2)o1	–	–	–	38	·	·	–
O=C(CSc1nccc(=O)[nH]1)Nc1cc(C(F)(F)F)ccc1N1CCOCC1	–	–	–	–	·	·	·
SMILES	UPR CHOP act	TLR9-MyD88 block	NOD2 RIPK2 PPI	UPR XBP1 act	TLR4-MyD88 BLA	CHOP inh	UPR XBP1 confirm
O=c1[nH]c2ccccc2n1C1=CCNCC1	–	–	–	–	·	–	·
Cc1ccc2nc(Nc3nc(C)cc(-c4ccccc4)n3)[nH]c(=O)c2c1	–	–	–	31	·	–	62
NS(=O)(=O)c1ccc(CCNC(=O)c2cccc(S(=O)(=O)N3CCc4ccccc43)c2)cc1	·	–	–	·	·	·	·
CCCCCCCCn1c(=O)c(C(=O)OC)c(N)c2ccccc21	–	·	–	–	·	–	·
CCOc1cc(/C=N/N=C(/N)c2nonc2N)cc(Br)c1OCc1ccc(Cl)cc1	–	–	–	70	–	–	142
Cc1ccc(NC(=O)CN(C)C(=O)c2cccc(S(=O)(=O)N3CCc4ccccc4C3)c2)cc1	·	–	–	·	·	·	·
Cc1ccc(-c2nc(P(=O)(c3ccccc3)c3ccccc3)c(N3CCOCC3)o2)cc1	–	–	–	–	–	–	·
COc1cccc(/C=N/Nc2ccc([N+](=O)[O-])cn2)c1O	–	–	–	64.8	·	·	63.5
CCS(=O)(=O)N1Cc2cc(C(=O)NCC3CC3)nc(-c3cccc(-c4cccnc4)c3)c2[C@@H]1CCO	·	·	–	·	·	·	·
COc1ccc(-c2coc3cc4oc(=O)cc(-c5ccccc5)c4cc23)cc1F	–	–	–	41	–	–	125
Cc1c(O)cc2c(c1O)C(=O)CC(c1ccccc1)O2 (configuration not stated)	–	–	–	121	·	–	173
O=C(Nc1nc2ccccc2s1)c1cc2c(s1)-c1ccccc1OC2	–	–	–	133.8	–	–	93.3
COc1cnc(-c2ccccn2)nc1Oc1ccc(Cl)c2ccccc12	–	–	–	31	–	81	–
c1ccc(SSc2ccccc2)cc1	–	–	–	48.8	–	–	–
COc1ccc(-c2ccc3c(c2)S(=O)(=O)c2cccc(C(=O)NCCOc4ccccc4Cl)c2C3=O)cc1OC	–	–	–	94	·	·	46
O=C(Nc1nc2ccc(Cl)cc2s1)c1ccc(N2CCCCC2)c([N+](=O)[O-])c1	–	–	–	33	–	–	83
Cc1ccc2oc(C(Cl)(Cl)Cl)cc(=O)c2c1	–	–	–	112	–	–	121
CCOC(=O)c1cc2c(ccn2-c2ccc(F)cc2)n1CC(=O)N1CCN(C(=O)c2ccco2)CC1	–	–	–	44.9	–	–	–
COc1ccc(/C=C2\SC(=O)N(CC(=O)NCCC(C)C)C2=O)cc1OC	–	–	–	–	·	–	·
CCCCNS(=O)(=O)c1cccc(NC(=O)[C@H]2C[C@H](O)[C@@H](CO)O2)c1	·	·	–	·	·	·	·
Cc1csc(SCC(=O)Nc2cc(F)ccc2C)n1	·	–	–	·	·	·	·
Cc1cc(NC(=O)CSc2nc3sc(C)c(C)c3c(=O)n2C2CCCC2)no1	–	–	–	57.6	–	86.5	54.3
CCOc1cccc(CNc2ccc(O)cc2)c1OCc1ccccc1Cl	–	–	–	–	–	–	·
O=[N+]([O-])c1ccc(/C=C/c2ccc3cccc([N+](=O)[O-])c3n2)cc1	–	–	–	–	–	–	·
O=Nc1ccc(NOC(=O)c2ccccc2Br)cc1	–	–	–	–	–	–	·
COC(=O)[C@]12CCCCC=C1N(Cc1ccco1)C(=O)[C@H](CC(=O)NCc1cccc3ccccc13)C2	·	·	–	·	·	·	·
